Each structure is given as a SMILES string. Among all 2,400 compounds or so, fewer than 10 were called active. Only a sample is shown. Unmarked numbers belong to inactive results.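 Rule for the calls: active = activation of at least 50%; inactive = the rest.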

G-protein coupled receptor 183 (Homo sapiens), sequence (P32249 whole entry, looked up): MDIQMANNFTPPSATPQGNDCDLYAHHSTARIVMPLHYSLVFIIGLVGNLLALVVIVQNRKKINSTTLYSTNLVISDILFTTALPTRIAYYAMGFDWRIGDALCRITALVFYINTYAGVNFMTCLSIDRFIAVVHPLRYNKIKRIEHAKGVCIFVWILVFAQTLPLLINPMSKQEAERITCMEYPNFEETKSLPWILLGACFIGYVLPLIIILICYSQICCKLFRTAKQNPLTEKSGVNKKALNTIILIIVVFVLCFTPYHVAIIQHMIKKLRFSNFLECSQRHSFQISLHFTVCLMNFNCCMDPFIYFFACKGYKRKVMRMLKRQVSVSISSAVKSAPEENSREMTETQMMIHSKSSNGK

The assay addresses G-protein coupled receptor 183 (Homo sapiens) (UniProt P32249). Description: EBI2 agonist activity of antagonist hits, confirmation, counter-screen for EBI2 antagonist project, cell-based, single concentration, agonist mode, luminescence (AID 652000). The conditions noted are these: EBI2-expressing cells, 60 min, at 5 µM, active compounds read high, 0% vehicle, 100% 7α,25-dihydroxycholesterol control. The essentials:
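material = beta-arrestin reporter cell line | input = 1500 cells in each well | technique = luminescent detection reagent readout | times = overnight seeding and 60-min compound at 37°C, 60-min detection at 25°C | control set = 7alpha,25-OHC wells as positive control | probe or stimulus = no added oxysterol for test compounds | dosing = one dose from 10 mM stock, 2.5 nL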
For orientation: The purpose of a counterscreen is to sort out artefacts and off-target activity.
As for `O=C(c1ccc(-n2cnnn2)cc1)N1CCN(C(c2ccccc2)c2ccccc2)CC1`, the activation was 1.53%.
For the compound `Cc1cc(OCCOc2cccc3cccnc23)c(C)cc1Cl`, the activation was 1.3%.
Consider `COc1ccc(C(C(=O)NC2CCCCC2)N(C(=O)c2snc(C(N)=O)c2N)c2ccccc2OC)cc1` (stereo not drawn), for which the activation was 1.3%.
With `CCCCN=C1C([N+](=O)[O-])=CC=C2C1=NC1(CCCCC1)N2O`, the activation is -0.38%.
For the compound `c1ccc(C(c2ccccc2)N2CCN(Cc3nnnn3C3CCCCC3)CC2)cc1`, the activation was 0.25%.
As for `COc1ccc(/C=N/N=C/c2c[nH]c(=O)c(C#N)c2Nc2ccccc2)cc1`, the activation was -1.52%.
In the case of `COc1ccc(N(CC(=O)Nc2cc(OC)ccc2OC)S(=O)(=O)c2c(C)noc2C)cc1`, the activation was 1.12%.
With `Cc1ccc(S(=O)(=O)NCCNC(C)c2ccc(Br)cc2)cc1` (stereo not drawn), the activation is 0.98%.
In the case of `Cc1cccc(-n2c(O)c(C=Nc3ccccc3N)c(=O)[nH]c2=O)c1`, the activation is -2.25%.
For the compound `O=C(/C=C/c1cccc([N+](=O)[O-])c1)N1CCN(Cc2ccccc2)CC1`, the activation was -0.29%.
For `O=c1[nH]c(CN2CCN(S(=O)(=O)c3ccc4c(c3)OCCO4)CC2)nc2sc3c(c12)CCCC3`, the activation was -1.11%.
Turning to `O=C(NCCCc1ccccc1)C1CCC(=O)N(CCc2ccc(Cl)cc2)C1` (stereo not drawn), the activation is 1.57%.
The value for `COc1ccc(C(=O)/C=C/c2ccc(OC3CSC3)cc2)cc1` was 2.89%.
For the compound `CCOC(=O)C1CCN(C(=O)COc2cc(C)c(Br)c(C)c2)CC1`, the activation was 2.25%.
In the case of `N#Cc1ccc(C2=CC(=O)C[C@H](c3ccc(Cl)cc3)C2)cc1`, the activation was 1.84%.
For the compound `COc1cccc(NC(=O)Cn2c3ccc(F)cc3c3nc4n(c(=O)c32)CCS4)c1`, the activation is 0.89%.
`COc1ccc2cc(C3=CC(=O)C[C@H](c4ccc5c(c4)OCO5)C3)ccc2c1`: the activation is -1.39%.
Consider `CCC(c1nnc(SCC(=O)NNC(=O)c2ccccc2)n1Cc1ccccc1)N(C)C` (stereo not drawn), for which the activation is -1.34%.
`Cc1cc(C)c2c(=O)n3c(nc2c1)C(CC(C)C)NC(=O)c1cc2ccccc2cc1-3` (stereo not drawn): the activation is 0.75%.
The value for `COc1ccc(OCC(=O)N2CCN(C(=O)c3cccs3)CC2)cc1` was 1.48%.
Consider `CCN1CCN(C(=O)CSc2ccc(C)cc2)CC1`, for which the activation was 0.02%.
The value for `Cc1ccc(OCC(=O)N2CCN(S(=O)(=O)c3ccc(Cl)s3)CC2)cc1C` was 1.84%; that for `CCCCC(=O)N(C)c1c(CC)nc2c(OCc3ccc(Cl)cc3Cl)cccn12` was -1.02%.
